From ChEMBL document CHEMBL1123566, “Synthesis and cardiac electrophysiological activity of 2- and 3-[(substituted phenyl)alkyl]quinuclidines. Structure-activity relationships” (1987)
Where “and” joins values, the source holds several entries; their conditions need not be identical. Equal values may be shown once.

Columns and labels:
Canis familiaris [1] = test: Conduction time was determined by intraduodenal administration of two dosages of 1 mg/kg (low dose) of compound in anesthetized dogs. Value was reported for experiment 2; type: functional, Canis lupus familiaris
Outline: (§1)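 Anesthetized dogs given the compound intraduodenally, generally as two doses with the second a cumulative total (low/high). FRP and CT measured at 15, 30 and 45 min after dosing. HR and BP taken during nonpacing intervals. Values are percent change from control per animal. Activity criterion is FRP or CT prolonged ≥12%. Vehicle: 5% dextrose in water/tragacanth.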

Canis familiaris [2] = test: Conduction time was determined by intraduodenal administration of two dosages of 1 mg/kg (low dose) of compound in anesthetized dogs. Value was reported for experiment 3; type: functional, Canis lupus familiaris; outline: as §1
Canis familiaris [3] = test: Conduction time was determined by intraduodenal administration of two dosages of 3 mg/kg (high dose) of compound in anesthetized dogs. Value was reported for experiment 3; type: functional, Canis lupus familiaris; outline: as §1
Canis familiaris [4] = test: Heart rate was determined by intraduodenal administration of two dosages of 3 mg/kg of (low dose) compound in anesthetized dogs. Value was reported for experiment 1; type: functional, Canis lupus familiaris
Outline: (§2)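 Anesthetized dogs; compound given intraduodenally, generally as two doses, the second a cumulative (high) dose. LV functional refractory period and conduction time measured 15, 30 and 45 min after dosing; heart rate and blood pressure measured during nonpacing intervals. Values are % change from control, given per individual animal. Active if FRP or CT prolonged by ≥12%.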

Canis familiaris [5] = test: Left ventricular refractory period was determined by intraduodenal administration of two dosages of 1 mg/kg of (low dose) compound in anesthetized dogs. Value was reported for experiment 3; type: functional, Canis lupus familiaris, Cardiac ventricle
Outline: (§3)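 Anesthetized dogs, usually given two intraduodenal doses, with the second dose cumulative (low/high). Left ventricular FRP and CT were determined at 15, 30 and 45 min after dosing. HR and BP were measured during nonpacing intervals. Values are % change from control at low/high dose, for individual animals. The vehicle-stability set used 5% dextrose in water/tragacanth (n = 8).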

Canis familiaris [6] = test: Heart rate was determined by intraduodenal administration of two dosages of 10 mg/kg of (high dose) compound in anesthetized dogs. Value was reported for experiment 1; type: functional, Canis lupus familiaris; outline: as §2
Canis familiaris [7] = test: Heart rate was determined by intraduodenal administration of two dosages of 1 mg/kg of (low dose) compound in anesthetized dogs. Value was reported for experiment 2; type: functional, Canis lupus familiaris; outline: as §1
Canis familiaris [8] = test: Left ventricular refractory period was determined by intraduodenal administration of two dosages (high/low) of 10 g/kg of compound in anesthetized dogs. Value was reported for experiment 3; type: functional, Canis lupus familiaris, Cardiac ventricle; details: in the assay text read “10 mg/kg” for “10 g/kg”; outline: as §3
Canis familiaris [9] = test: Left ventricular refractory period was determined by intraduodenal administration of two dosages of 10 mg/kg of (high dose) compound in anesthetized dogs. Value was reported for experiment 1; type: functional, Canis lupus familiaris, Cardiac ventricle
Outline: (§4)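 Anesthetized dogs received two intraduodenal doses, the second cumulative (low dose/high dose). Left ventricular FRP and CT were measured 15, 30 and 45 min after dosing. Heart rate and mean blood pressure were taken during nonpacing intervals. Values are percent change from control. The vehicle was 5% dextrose in water/tragacanth. Activity was defined as ≥12% prolongation of FRP or CT.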

Canis familiaris [10] = test: Left ventricular refractory period was determined by intraduodenal administration of two dosages of 1 mg/kg of (low dose) compound in anesthetized dogs. Value was reported for experiment 2; type: functional, Canis lupus familiaris, Cardiac ventricle; outline: as §3
Canis familiaris [11] = test: Left ventricular refractory period was determined by intraduodenal administration of two dosages of 3 mg/kg of (high dose) compound in anesthetized dogs. Value was reported for experiment 2; type: functional, Canis lupus familiaris, Cardiac ventricle; outline: as §3
Canis familiaris [12] = test: Left ventricular refractory period was determined by intraduodenal administration of two dosages of 3 mg/kg of (low dose) compound in anesthetized dogs. Value was reported for experiment 1; type: functional, Canis lupus familiaris, Cardiac ventricle; outline: as §4
Canis familiaris [13] = test: Mean arterial blood pressure was determined by intraduodenal administration of two dosages of 1 mg/kg of (low dose) compound in anesthetized dogs. Value was reported for experiment 2; type: functional, Canis lupus familiaris; outline: as §3
Canis familiaris [14] = test: Mean arterial blood pressure was determined by intraduodenal administration of two dosages of 10 mg/kg of (high dose) compound in anesthetized dogs. Value was reported for experiment 1; type: functional, Canis lupus familiaris; outline: as §4
Canis familiaris [15] = test: Mean arterial blood pressure was determined by intraduodenal administration of two dosages of 3 mg/kg of (high dose) compound in anesthetized dogs. Value was reported for experiment 3; type: functional, Canis lupus familiaris; outline: as §3
Canis familiaris [16] = test: Mean arterial blood pressure was determined by intraduodenal administration of two dosages of 3 mg/kg of (low dose) compound in anesthetized dogs. Value was reported for experiment 1; type: functional, Canis lupus familiaris; outline: as §4
Canis familiaris [17] = species: Canis familiaris; test: In vitro electrophysiological evaluation in canine cardiac ventricular muscle reported as maximum % change for functional refractory period (FRP) at 0.1-100 uM concentration range; set-up: species or system Canis lupus familiaris, Muscle tissue
Canis familiaris [18] = species: Canis familiaris; test: In vitro electrophysiological evaluation in canine cardiac ventricular muscle reported as maximum % change for conduction time(CT) at 0.1-100 uM concentration range; type: functional, Canis lupus familiaris, Muscle tissue
Outline: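 Canine right ventricle and papillary muscle strips in oxygenated Tyrode's solution, fitted with stimulating and recording electrodes. The extra-stimulus conduction-interval method was adapted for in vitro use. FRP and CT were read from a conduction-interval curve before and after various compound concentrations, and expressed as percent change from control. Compounds were taken from 10 mM deionized-water stock into Tyrode's. Each strip was used once as its own control.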

Canis familiaris [19] = species: Canis familiaris; test: In vitro electrophysiological evaluation in canine cardiac ventricular muscle reported as % change for conduction time(CT) at 0.1-100 uM concentration range; type: functional, Canis lupus familiaris, Muscle tissue
Outline: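 Canine right ventricular/papillary muscle strips in oxygenated Tyrode's, extracellular extra-stimulus conduction-interval method. FRP and CT are read from conduction-interval curves before and during rising concentrations. Compound is a 10 mM aqueous stock diluted into Tyrode's. Each strip is used once as its own control. Readouts are percent change from control at 10 μM, plus the maximum change with its concentration.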

Canis familiaris [20] = species: Canis familiaris; test: In vitro electrophysiological evaluation in canine cardiac ventricular muscle reported as % change for conduction time(CT) at 0.1-100 uM concentration range; Minimal (<IO%increase or a decrease in CT); type: functional, Canis lupus familiaris, Muscle tissue
Canis familiaris [21] = species: Canis familiaris; test: In vitro electrophysiological evaluation in canine cardiac ventricular muscle reported as maximum % change for functional refractory period (FRP) at 0.1-10 uM concentration range; set-up: species or system Canis lupus familiaris, Muscle tissue
Canis familiaris [22] = species: Canis familiaris; test: In vitro electrophysiological evaluation in canine cardiac Purkinje fibres reported as maximum percent change Vmax concentration range of 1-100 uM; type: functional; details: Canis lupus familiaris; Purkinje fiber
Outline: (§5)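 Canine cardiac Purkinje fibers, intracellular recording, paced at a basic cycle length of 1 s. APD95 and Vmax are recorded together across cumulative concentrations. Compound is a 10 mM aqueous stock diluted into Tyrode's solution. Each fiber is used once as its own control. Readouts are percent change from control at 10 μM, and the maximum change with the concentration where it occurred.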

Canis familiaris [23] = species: Canis familiaris; test: In vitro electrophysiological evaluation in canine cardiac Purkinje fibres reported as percent change Vmax concentration range of 0.01-100 uM; […]; type: functional; details: Canis lupus familiaris; Purkinje fiber; outline: as §5
Canis familiaris [24] = species: Canis familiaris; test: In vitro electrophysiological activity in canine cardiac Purkinje fibres given as maximum % change for action potential duration at 0.01-100 uM concentration; type: functional, Canis lupus familiaris, Purkinje fiber; outline: as §5
Canis familiaris [25] = species: Canis familiaris; test: In vitro electrophysiological evaluation in canine cardiac Purkinje fibres reported as % change for action potential duration at 0.1-100 uM concentration range; type: functional, Canis lupus familiaris, Purkinje fiber
Outline: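 Canine cardiac Purkinje fibres, intracellular microelectrode recording, paced at a basic cycle length of 1 s. APD95 and Vmax read simultaneously. Compound: 10 mM stock in deionized water, diluted into Tyrode's solution, tested over the stated concentration range. Each fibre used once as its own control. Result is % change from control, given at 10 µM or as the maximum with its concentration. M = <10% decrease or an increase in Vmax.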

CCCCCCC[N+](CC)(CC)CCCCc1ccc(Cl)cc1.O=P([O-])(O)O [CLOFILIUM PHOSPHATE]
CT (Canis familiaris [1]): -5% | CT (Canis familiaris [2]): 0% | CT (Canis familiaris [3]): -7% | HR (Canis familiaris [4]): -9% | LV FRP (Canis familiaris [5]): 4% | HR (Canis familiaris [6]): -24% | HR (Canis familiaris [7]): -2% | L (Canis familiaris [8]): 23% | LV FRP (Canis familiaris [9]): 22% | LV FRP (Canis familiaris [10]): -1% | LV FRP (Canis familiaris [11]): 2% | LV FRP (Canis familiaris [12]): 10% | Mean blood pressure (Canis familiaris [13]): -2% | Mean blood pressure (Canis familiaris [14]): -11% | Mean blood pressure (Canis familiaris [15]): 0% | Mean blood pressure (Canis familiaris [16]): -7% | FRP (Canis familiaris [17]): -3% and 14% and 7% | CT (Canis familiaris [18]): 19% | CT (Canis familiaris [19]): 11% | CT (Canis familiaris [20]): <10% | FRP (Canis familiaris [21]): 38% | Vmax (Canis familiaris [22]): -69% and -65% | Vmax (Canis familiaris [23]): < 10% | APD95 (Canis familiaris [24]): 27% and 55% | APD95 (Canis familiaris [25]): 48% and 46%
